This note sets out measurements from ChEMBL document CHEMBL1135836, “Cyclodextrin-derived host molecules as reversal agents for the neuromuscular blocker rocuronium bromide: synthesis and structure-activity relationships” (J Med Chem, 2002).

The EC50 is the concentration that produces a half-maximal response. Usually ED50 stands for the dose at which the effect has come halfway, by size or by number of responders.

What all share (type): functional
Test [1] is filed under the species Mus musculus. Briefly: In vitro reversal activity versus ~90% block by rocuronium in isolated mouse hemidiaphragm, expressed as effective conc.
The test system of test [2] is Cavia porcellus. Put plainly: In vivo reversal activity versus ~90% block by rocuronium in guinea pig, expressed as % of maximum reversal at 8 umol/kg conc. The gist of the method:
(§1)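 Male Dunkin-Hartley guinea pigs (600-900 g) anaesthetized ip with pentobarbitone 10 mg/kg plus urethane 1000 mg/kg, tracheotomized and artificially ventilated. Continuous iv rocuronium bromide infusion (~10 nmol kg-1 min-1) raised until steady-state twitch block of 85-90%. Increasing single iv doses of reversal agent given by a separate catheter. Max reversal is peak twitch recovery versus preblock height at highest dose tested; means ± SEM, n ≥ 2 or single experiment.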

The subject of test [3] is Cavia porcellus. Put plainly: In vivo reversal activity versus ~90% block by rocuronium in guinea pig. An outline of the steps:
(§2)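 Male Dunkin-Hartley guinea pigs (600-900 g), anaesthetized ip with pentobarbitone 10 mg/kg plus urethane 1000 mg/kg, tracheotomized and ventilated. Continuous iv rocuronium infusion (~10 nmol kg-1 min-1) was raised to a steady 85-90% block. Increasing iv doses of agent were given cumulatively. ED50 = 50% recovery versus preblock twitch, by regression. Mean ± SEM of at least two experiments, or one.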

The species entered for test [4] is Mus musculus. Briefly: In vitro reversal activity versus ~90% block by rocuronium in isolated mouse hemidiaphragm, expressed as % of maximum reversal at 18 uM conc.
The species entered for test [5] is Mus musculus. Put plainly: In vitro reversal activity versus ~90% block by rocuronium in isolated mouse hemidiaphragm, expressed as % of maximum reversal at 7.2 uM conc.
Test [6] deals with Cavia porcellus. Put plainly: In vivo reversal activity versus ~90% block by rocuronium in guinea pig, expressed as % of maximum reversal at 2 umol/kg conc. The gist of the method: as §1
The test system of test [7] is Cavia porcellus. Briefly: In vivo reversal activity versus ~90% block by rocuronium in guinea pig, expressed as % of maximum reversal at 16 umol/kg conc. An outline of the steps:
as §1

The species entered for test [8] is Mus musculus. Briefly: In vitro reversal activity versus ~90% block by rocuronium in isolated mouse hemidiaphragm, expressed as % of maximum reversal at 360 uM conc.
Test [9] relates to Cavia porcellus. Briefly: In vivo reversal activity versus ~90% block by rocuronium in guinea pig, expressed as % of maximum reversal at 15 umol/kg conc. The gist of the method: as §1
The subject of test [10] is Cavia porcellus. Briefly: In vivo reversal activity versus ~90% block by rocuronium in guinea pig, expressed as % of maximum reversal at 31.8 umol/kg conc. An outline of the steps:
as §1

Test [11] is filed under the species Mus musculus. Briefly: In vitro reversal activity versus ~90% block by rocuronium in isolated mouse hemidiaphragm, expressed as % of maximum reversal at 180 uM conc.
Test [12] has as its system Cavia porcellus. Briefly: In vivo reversal activity versus ~90% block by rocuronium in guinea pig, expressed as % of maximum reversal at 2.8 umol/kg conc. The gist of the method:
as §1

Test [13] deals with Cavia porcellus. Briefly: In vivo reversal activity versus ~90% block by rocuronium in guinea pig, expressed as % of maximum reversal at 3.6 umol/kg conc. The gist of the method: as §1
The species entered for test [14] is Mus musculus. Put plainly: In vitro reversal activity versus ~90% block by rocuronium in isolated mouse hemidiaphragm, expressed as % of maximum reversal at 9 uM conc.
Test [15] has as its system Cavia porcellus. Put plainly: In vivo reversal activity versus ~90% block by rocuronium in guinea pig, expressed as % of maximum reversal at 1.6 umol/kg conc. The gist of the method: as §2
Test [16] concerns Cavia porcellus. Briefly: In vivo reversal activity versus ~90% block by rocuronium in guinea pig, expressed as % of maximum reversal. at a conc. of 0.08 uM.
For test [17], the species on record is Mus musculus. Put plainly: In vitro reversal activity versus ~90% block by rocuronium in isolated mouse hemidiaphragm, expressed as % of maximum reversal.

For the compound `CC(CSCC1O[C@@H]2O[C@@H]3C(CSCC(C)C(=O)[O-])O[C@H](O[C@@H]4C(CSCC(C)C(=O)[O-])O[C@H](O[C@@H]5C(CSCC(C)C(=O)[O-])O[C@H](O[C@@H]6C(CSCC(C)C(=O)[O-])O[C@H](O[C@@H]7C(CSCC(C)C(=O)[O-])O[C@H](O[C@@H]8C(CSCC(C)C(=O)[O-])O[C@H](O[C@@H]9C(CSCC(C)C(=O)[O-])O[C@H](O[C@H]1C(O)C2O)C(O)C9O)C(O)C8O)C(O)C7O)C(O)C6O)C(O)C5O)C(O)C4O)C(O)C3O)C(=O)[O-].[Na+].[Na+].[Na+].[Na+].[Na+].[Na+].[Na+].[Na+]` (some centres undefined), the EC50 in the test listed under Mus musculus [1] is 9.5 µM. Further, the Max reversal in the test with Cavia porcellus [2] worked out at 97.8%; in the test listed under Mus musculus [4], 77.5%. In addition, the 50% effective dose (ED50) in the test on Cavia porcellus [3] was found to be 0.73 µmol/kg.

Take `O=C([O-])Cc1cccc(SCC2O[C@@H]3O[C@@H]4C(CSc5cccc(CC(=O)[O-])c5)O[C@H](O[C@@H]5C(CSc6cccc(CC(=O)[O-])c6)O[C@H](O[C@@H]6C(CSc7cccc(CC(=O)[O-])c7)O[C@H](O[C@@H]7C(CSc8cccc(CC(=O)[O-])c8)O[C@H](O[C@@H]8C(CSc9cccc(CC(=O)[O-])c9)O[C@H](O[C@@H]9C(CSc%10cccc(CC(=O)[O-])c%10)O[C@H](O[C@@H]%10C(CSc%11cccc(CC(=O)[O-])c%11)O[C@H](O[C@H]2C(O)C3O)C(O)C%10O)C(O)C9O)C(O)C8O)C(O)C7O)C(O)C6O)C(O)C5O)C(O)C4O)c1.[Na+].[Na+].[Na+].[Na+].[Na+].[Na+].[Na+].[Na+]` (some centres undefined): the Max reversal worked out at 99.1% in the test filed under Mus musculus [5] and 104.6% with Cavia porcellus [6]. Further, the EC50 in the test filed under Mus musculus [1] was 1.7 µM. Also, the ED50 in the test on Cavia porcellus [3] stood at 0.53 µmol/kg.

As for `O=C([O-])CCSCC1O[C@@H]2O[C@@H]3C(CSCCC(=O)[O-])O[C@H](O[C@@H]4C(CSCCC(=O)[O-])O[C@H](O[C@@H]5C(CSCCC(=O)[O-])O[C@H](O[C@@H]6C(CSCCC(=O)[O-])O[C@H](O[C@@H]7C(CSCCC(=O)[O-])O[C@H](O[C@H]1C(O)C2O)C(O)C7O)C(O)C6O)C(O)C5O)C(O)C4O)C(O)C3O.[Na+].[Na+].[Na+].[Na+].[Na+].[Na+]` (some centres undefined), the EC50 in the test filed under Mus musculus [1] is above 360 µM. Further, the Max reversal in the test with Cavia porcellus [7] is listed as 3.2%; in the test listed under Mus musculus [8], 0%. For the same compound, the ED50 with Cavia porcellus [3] was above 16 µmol/kg.

Turning to `CC(C)(CSCC1O[C@@H]2O[C@@H]3C(CSCC(C)(C)C(=O)[O-])O[C@H](O[C@@H]4C(CSCC(C)(C)C(=O)[O-])O[C@H](O[C@@H]5C(CSCC(C)(C)C(=O)[O-])O[C@H](O[C@@H]6C(CSCC(C)(C)C(=O)[O-])O[C@H](O[C@@H]7C(CSCC(C)(C)C(=O)[O-])O[C@H](O[C@@H]8C(CSCC(C)(C)C(=O)[O-])O[C@H](O[C@@H]9C(CSCC(C)(C)C(=O)[O-])O[C@H](O[C@H]1C(O)C2O)C(O)C9O)C(O)C8O)C(O)C7O)C(O)C6O)C(O)C5O)C(O)C4O)C(O)C3O)C(=O)[O-].[Na+].[Na+].[Na+].[Na+].[Na+].[Na+].[Na+].[Na+]` (some centres undefined), the EC50 in the test filed under Mus musculus [1] came to 20.3 µM. Also, the Max reversal in the test with Cavia porcellus [9] is 98.8%; in the test filed under Mus musculus [4], 47.6%. The ED50 with Cavia porcellus [3] came to 1.32 µmol/kg.

Regarding `O=C([O-])CCc1ccc(SCC2O[C@@H]3O[C@@H]4C(CO)O[C@H](O[C@@H]5C(CO)O[C@H](O[C@@H]6C(CO)O[C@H](O[C@@H]7C(CO)O[C@H](O[C@@H]8C(CO)O[C@H](O[C@@H]9C(CO)O[C@H](O[C@@H]%10C(CO)O[C@H](O[C@H]2C(O)C3O)C(O)C%10O)C(O)C9O)C(O)C8O)C(O)C7O)C(O)C6O)C(O)C5O)C(O)C4O)cc1.[Na+]` (some centres undefined), the Max reversal is reported as 93.8% in the test with Cavia porcellus [10] and 36.2% in the test listed under Mus musculus [4]. For the same compound, the EC50 in the test filed under Mus musculus [1] is 32.8 µM. In addition, the ED50 with Cavia porcellus [3] turned out to be 3.33 µmol/kg.

Regarding `O=C([O-])c1ccc(SCC2O[C@@H]3O[C@@H]4C(CO)O[C@H](O[C@@H]5C(CO)O[C@H](O[C@@H]6C(CO)O[C@H](O[C@@H]7C(CO)O[C@H](O[C@@H]8C(CO)O[C@H](O[C@@H]9C(CO)O[C@H](O[C@@H]%10C(CO)O[C@H](O[C@H]2C(O)C3O)C(O)C%10O)C(O)C9O)C(O)C8O)C(O)C7O)C(O)C6O)C(O)C5O)C(O)C4O)cc1.[Na+]` (some centres undefined), the Max reversal in the test filed under Mus musculus [11] is listed as 94.7%; in the test on Cavia porcellus [2], 102.4%. For the same compound, the EC50 in the test listed under Mus musculus [1] was found to be 50.3 µM. In the test on Cavia porcellus [3], the ED50 was found to be 0.94 µmol/kg.

`OCCSCC1O[C@@H]2O[C@@H]3C(CSCCO)O[C@H](O[C@@H]4C(CSCCO)O[C@H](O[C@@H]5C(CSCCO)O[C@H](O[C@@H]6C(CSCCO)O[C@H](O[C@@H]7C(CSCCO)O[C@H](O[C@@H]8C(CSCCO)O[C@H](O[C@@H]9C(CSCCO)O[C@H](O[C@H]1C(O)C2O)C(O)C9O)C(O)C8O)C(O)C7O)C(O)C6O)C(O)C5O)C(O)C4O)C(O)C3O` (some centres undefined): the Max reversal in the test listed under Mus musculus [5] was 86.4%; in the test on Cavia porcellus [6], 95.8%. The EC50 in the test listed under Mus musculus [1] stood at 4 µM. Further, the ED50 with Cavia porcellus [3] amounted to 0.21 µmol/kg.

As for `O=C([O-])CCc1ccc(SCC2O[C@@H]3O[C@@H]4C(CSc5ccc(CCC(=O)[O-])cc5)O[C@H](O[C@@H]5C(CSc6ccc(CCC(=O)[O-])cc6)O[C@H](O[C@@H]6C(CSc7ccc(CCC(=O)[O-])cc7)O[C@H](O[C@@H]7C(CSc8ccc(CCC(=O)[O-])cc8)O[C@H](O[C@@H]8C(CSc9ccc(CCC(=O)[O-])cc9)O[C@H](O[C@@H]9C(CSc%10ccc(CCC(=O)[O-])cc%10)O[C@H](O[C@@H]%10C(CSc%11ccc(CCC(=O)[O-])cc%11)O[C@H](O[C@H]2C(O)C3O)C(O)C%10O)C(O)C9O)C(O)C8O)C(O)C7O)C(O)C6O)C(O)C5O)C(O)C4O)cc1.[Na+].[Na+].[Na+].[Na+].[Na+].[Na+].[Na+].[Na+]` (some centres undefined), the Max reversal in the test listed under Mus musculus [5] stood at 95.4%; in the test with Cavia porcellus [12], 94.3%. Further, the EC50 in the test listed under Mus musculus [1] is 3 µM. Moreover, the ED50 in the test on Cavia porcellus [3] worked out at 1.01 µmol/kg.

`OCCCSCC1O[C@@H]2O[C@@H]3C(CSCCCO)O[C@H](O[C@@H]4C(CSCCCO)O[C@H](O[C@@H]5C(CSCCCO)O[C@H](O[C@@H]6C(CSCCCO)O[C@H](O[C@@H]7C(CSCCCO)O[C@H](O[C@@H]8C(CSCCCO)O[C@H](O[C@@H]9C(CSCCCO)O[C@H](O[C@H]1C(O)C2O)C(O)C9O)C(O)C8O)C(O)C7O)C(O)C6O)C(O)C5O)C(O)C4O)C(O)C3O` (some centres undefined): the EC50 in the test listed under Mus musculus [1] turned out to be 4.1 µM. Also, the Max reversal in the test with Cavia porcellus [13] is 98.3%; in the test filed under Mus musculus [14] it was 96.5%. The ED50 in the test on Cavia porcellus [3] was 0.52 µmol/kg.

For the compound `O=C([O-])c1ccccc1C(=O)NCCCSCC1O[C@@H]2O[C@@H]3C(CSCCCNC(=O)c4ccccc4C(=O)[O-])O[C@H](O[C@@H]4C(CSCCCNC(=O)c5ccccc5C(=O)[O-])O[C@H](O[C@@H]5C(CSCCCNC(=O)c6ccccc6C(=O)[O-])O[C@H](O[C@@H]6C(CSCCCNC(=O)c7ccccc7C(=O)[O-])O[C@H](O[C@@H]7C(CSCCCNC(=O)c8ccccc8C(=O)[O-])O[C@H](O[C@@H]8C(CSCCCNC(=O)c9ccccc9C(=O)[O-])O[C@H](O[C@@H]9C(CSCCCNC(=O)c%10ccccc%10C(=O)[O-])O[C@H](O[C@H]1C(O)C2O)C(O)C9O)C(O)C8O)C(O)C7O)C(O)C6O)C(O)C5O)C(O)C4O)C(O)C3O.[Na+].[Na+].[Na+].[Na+].[Na+].[Na+].[Na+].[Na+]` (some centres undefined), the Max reversal in the test listed under Mus musculus [5] was 90.7%; in the test on Cavia porcellus [15] it was 83%. In addition, the EC50 in the test filed under Mus musculus [1] worked out at 0.1 µM. Also, the ED50 in the test with Cavia porcellus [3] turned out to be 0.27 µmol/kg.

For the compound `CN(C)C(=O)Oc1cccc([N+](C)(C)C)c1.[Br-]` [NEOSTIGMINE BROMIDE], the figures for the Max reversal in the test with Cavia porcellus [16] and in the test listed under Mus musculus [17] were 65.3% and 74.4%, respectively. The EC50 in the test listed under Mus musculus [1] is 0.9 µM. Moreover, in the test on Cavia porcellus [3], the ED50 stood at 0.04 µmol/kg.
